Data: ChEMBL document CHEMBL3414468, “N-benzoyl-1,5-benzothiazepine and its S-oxide as vasopressin receptor ligands: insight into the active stereochemistry around the seven-membered ring” (J Med Chem, 2015)
Values joined by “and” are separate entries in the source; they are usually repeats but may differ in a detail not shown here. Identical values can stand only once.

Assays:
Vasopressin V2 receptor [1] = target: T1, Vasopressin V2 receptor (Homo sapiens, UniProt P30518); experiment: Displacement of [3H]-(Arg8)-vasopressin from human vasopressin V2 receptor transfected in CHO cell membranes
T1 sequence (P30518 whole entry): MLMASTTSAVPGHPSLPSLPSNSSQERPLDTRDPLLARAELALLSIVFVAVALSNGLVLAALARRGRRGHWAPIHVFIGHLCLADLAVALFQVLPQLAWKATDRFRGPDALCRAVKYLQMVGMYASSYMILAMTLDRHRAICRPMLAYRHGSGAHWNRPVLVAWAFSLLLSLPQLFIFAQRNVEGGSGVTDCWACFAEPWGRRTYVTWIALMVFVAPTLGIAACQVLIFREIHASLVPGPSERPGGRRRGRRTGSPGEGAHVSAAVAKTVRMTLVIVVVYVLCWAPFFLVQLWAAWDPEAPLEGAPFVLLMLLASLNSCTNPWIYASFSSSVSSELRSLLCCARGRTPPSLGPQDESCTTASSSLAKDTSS
Summary of the method: (§1)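 Competition binding of [3H](Arg8)-vasopressin to human V1a or V2 receptors. Ki is reported as the mean of duplicate measurements. Where no Ki was given, percent inhibition of radioligand binding was read at 10 μM test compound.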

Vasopressin V1a receptor [2] = target: T2, Vasopressin V1a receptor (Homo sapiens, UniProt P37288); experiment: Displacement of [3H]-(Arg8)-vasopressin from human vasopressin V1a receptor transfected in CHO cell membranes; summary of the method: as §1
Target sequence in this assay (P37288 whole entry): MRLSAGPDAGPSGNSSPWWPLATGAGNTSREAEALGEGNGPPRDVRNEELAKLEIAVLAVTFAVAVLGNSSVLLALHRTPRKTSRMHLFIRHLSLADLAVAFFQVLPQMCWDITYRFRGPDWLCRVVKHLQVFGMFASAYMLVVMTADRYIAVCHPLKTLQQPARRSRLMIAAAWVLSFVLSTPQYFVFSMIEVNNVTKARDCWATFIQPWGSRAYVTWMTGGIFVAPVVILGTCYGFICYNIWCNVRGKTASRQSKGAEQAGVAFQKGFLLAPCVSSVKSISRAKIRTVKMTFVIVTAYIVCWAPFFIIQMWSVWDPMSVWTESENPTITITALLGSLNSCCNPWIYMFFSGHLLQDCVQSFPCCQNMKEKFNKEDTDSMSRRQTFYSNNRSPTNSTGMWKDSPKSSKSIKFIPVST

Vasopressin V2 receptor [3] = target: T1, Vasopressin V2 receptor; experiment: Displacement of [3H]-(Arg8)-vasopressin from human vasopressin V2 receptor transfected in CHO cell membranes at 10 uM relative to control; summary of the method: as §1
Vasopressin V1a receptor [4] = target: T2, Vasopressin V1a receptor; experiment: Displacement of [3H]-(Arg8)-vasopressin from human vasopressin V1a receptor transfected in CHO cell membranes at 10 uM relative to control; summary of the method: as §1
Target sequence in this assay (P37288 whole entry, looked up): as the sequence (P37288 whole entry) above

Row | Ki (Vasopressin V2 receptor [1]) | Ki (Vasopressin V1a receptor [2]) | inhibition (Vasopressin V2 receptor [3]) [%] | inhibition (Vasopressin V1a receptor [4]) [%] | Compound
1 | 360 nM and 184 nM and 1800 nM | 37 nM and 19 nM and 147 nM | – | – | Cc1ccccc1C(=O)Nc1ccc(C(=O)N2CCCSc3cccc(C)c32)cc1
2 | 880 nM | 48 nM | – | – | Cc1ccccc1C(=O)Nc1ccc(C(=O)N2CCCSc3c(C)cccc32)cc1
3 | 870 nM | 910 nM | – | – | Cc1ccccc1C(=O)Nc1ccc(C(=O)N2CCC[S+]([O-])c3ccccc32)cc1 (racemic)
4 | 1240 nM | – | – | – | Cc1ccccc1C(=O)Nc1ccc(C(=O)N2CCC[S@@+]([O-])c3ccccc32)cc1 (stereo in doubt; (+)) [listing 1 of 2 here]
5 | – | 660 nM | – | – | Cc1ccccc1C(=O)Nc1ccc(C(=O)N2CCC[S@@+]([O-])c3c(C)cccc32)cc1 (stereo in doubt; (+)) [listing 1 of 2 here]
6 | – | – | – | 57 | Cc1ccccc1C(=O)Nc1ccc(C(=O)N2CCC[S@@+]([O-])c3ccccc32)cc1 (stereo in doubt; (+)) [listing 2 of 2 here]
7 | – | – | 0 | 53 | Cc1ccccc1C(=O)Nc1ccc(C(=O)N2CCC[S@@+]([O-])c3c(C)cccc32)cc1 (stereo in doubt; (-))

The next lines start with the compound.

Row | Compound | Ki (Vasopressin V2 receptor [1]) | Ki (Vasopressin V1a receptor [2]) | inhibition (Vasopressin V2 receptor [3]) [%] | inhibition (Vasopressin V1a receptor [4]) [%]
8 | Cc1ccccc1C(=O)Nc1ccc(C(=O)N2CCCSc3ccccc32)cc1 | 21 nM | 68 nM | – | –
9 | Cc1ccccc1C(=O)Nc1ccc(C(=O)N2CCCN(C)c3cccc(C)c32)cc1 | 130 nM and 98 nM and 310 nM | 5.9 nM and 4.4 nM and 13 nM | – | –
10 | Cc1ccccc1C(=O)Nc1ccc(C(=O)N2CCC[S+]([O-])c3c(C)cccc32)cc1 (racemic) | – | 870 nM | 34 | –
11 | Cc1ccccc1C(=O)Nc1ccc(C(=O)N2CCC[S@@+]([O-])c3cccc(C)c32)cc1 (racemic) | – | – | 22 | 55
12 | Cc1ccccc1C(=O)Nc1ccc(C(=O)N2CCC[S@@+]([O-])c3c(C)cccc32)cc1 (stereo in doubt; (+)) [listing 2 of 2 here] | – | – | 48 | –
13 | Cc1ccccc1C(=O)Nc1ccc(C(=O)N2CCC[S@@+]([O-])c3ccccc32)cc1 (stereo in doubt; (-)) | 820 nM | 550 nM | – | –
